Values after ≈ are worked out from the molar mass of the structure shown.
Tests used:
[1] = test system: Staphylococcus warneri; experiment: Antibacterial activity against Staphylococcus warneri after 18 to 22 hrs by […]; assay type: functional
[2] = Cytotoxicity against human Hep2 cells assessed as cell survival fraction at 0.5 ug/mL after 24 hrs by trypan blue exclusion method; assay type: cell-based; conditions: HEp-2 cells, read-out: Survival
Outline: (§1)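 Hep2 cells grown in DMEM + 10% FBS + 1% pen/strep at 37 °C, 5% CO2, used at 60–70% confluency. Exponential-phase cells (1 × 10^5/mL) incubated 24 h with six concentrations (100–0.05), final DMSO ≤0.5%. Controls were cells alone or cells + DMSO, with 1 mM sodium nitroprusside as positive control. Cells scraped off, mixed 1:1 with 0.4% trypan blue and counted on a hemocytometer by two operators. Blue cells were scored dead; results given as % viable cells.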

[3] = test system: Candida albicans; experiment: Antifungal activity against 10 strains of Candida albicans after 24 hrs by […]; assay type: functional
[4] = Antiproliferative activity against human Hep2 cells assessed as cell survival fraction at 5 ug/mL after 24 hrs by MTT assay; assay type: cell-based; conditions: HEp-2 cells, read-out: Survival
Outline: (§2)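 Hep2 (human laryngeal carcinoma) cells maintained in DMEM + 10% FBS + 1% pen/strep, 37 °C, 5% CO2. Seeded in triplicate at 1 × 10^5/well in serum-free medium and exposed 24 h at 37 °C to six compound concentrations (100–0.05). DMSO stock diluted in medium, final DMSO ≤0.5%. MTT reagent added for 2 h at 37 °C, then detergent for 2 h at RT in the dark. Read as OD550 minus OD650.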

[5] = test system: Proteus vulgaris; experiment: Antibacterial activity against Proteus vulgaris after 18 to 22 hrs by […]; assay type: functional
[6] = test system: Candida parapsilosis; experiment: Antifungal activity against 4 strains of Candida parapsilosis after 24 hrs by […]; assay type: functional; conditions: Lodderomyces parapsilosis
[7] = test system: Nakaseomyces glabratus; experiment: Antifungal activity against 4 strains of Candida glabrata after 24 hrs by […]; assay type: functional
[8] = test system: Escherichia coli; experiment: Antibacterial activity against Escherichia coli after 18 to 22 hrs by […]; assay type: functional
[9] = test system: Klebsiella aerogenes; experiment: Antibacterial activity against Enterobacter aerogenes after 18 to 22 hrs by […]; assay type: functional
[10] = Cytotoxicity against human Hep2 cells assessed as cell survival fraction at 0.05 ug/mL after 24 hrs by trypan blue exclusion method; assay type: cell-based; conditions: HEp-2 cells, read-out: Survival; outline: as §1
[11] = Cytotoxicity against human Hep2 cells assessed as cell survival fraction at 5 ug/mL after 24 hrs by trypan blue exclusion method; assay type: cell-based; conditions: HEp-2 cells, read-out: Survival; outline: as §1
[12] = Antiproliferative activity against human Hep2 cells assessed as cell survival fraction at 10 ug/mL after 24 hrs by MTT assay; assay type: cell-based; conditions: HEp-2 cells, read-out: Survival; outline: as §2
[13] = test system: Candida tropicalis; experiment: Antifungal activity against 4 strains of Candida tropicalis after 24 hrs by […]; assay type: functional
[14] = test system: HEp-2; experiment: Cytotoxicity against human Hep2 cells assessed as cell survival fraction after 24 hrs by trypan blue exclusion method; assay type: cell-based; conditions: HEp-2, 24 h
Outline: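 Hep2 cells in DMEM with 10% FBS and 1% penicillin-streptomycin, at 37 °C, 5% CO2, grown to 60–70% confluency. Seeded at 1 × 10^5/mL and exposed 24 h to six concentrations ([…]); DMSO ≤0.5%. Controls were cells alone, cells with DMSO, and 1 mM nitroprusside. Scraped cells mixed 1:1 with 0.4% trypan blue; blue cells counted as dead by hemocytometer, two operators. EC50 from ≥3 independent experiments.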

[15] = Cytotoxicity against human Hep2 cells assessed as cell survival fraction at 100 ug/mL after 24 hrs by trypan blue exclusion method; assay type: cell-based; conditions: HEp-2 cells, read-out: Survival; outline: as §1
[16] = Antiproliferative activity against human Hep2 cells assessed as cell survival fraction at 50 ug/mL after 24 hrs by MTT assay; assay type: cell-based; conditions: HEp-2 cells, read-out: Survival; outline: as §2
[17] = test system: Enterococcus faecalis; experiment: Antibacterial activity against Enterococcus faecalis after 18 to 22 hrs by […]; assay type: functional
[18] = test system: Klebsiella pneumoniae; experiment: Antibacterial activity against Klebsiella pneumoniae after 18 to 22 hrs by […]; assay type: functional
[19] = Antiproliferative activity against human Hep2 cells assessed as cell survival fraction at 0.05 ug/mL after 24 hrs by MTT assay; assay type: cell-based; conditions: HEp-2 cells, read-out: Survival; outline: as §2
[20] = test system: [Candida] sake; experiment: Antifungal activity against 2 strains of Candida sake after 24 hrs by […]; assay type: functional; conditions: Fermentozyma sake
[21] = test system: HEp-2; experiment: Antiproliferative activity against human Hep2 cells assessed as cell survival fraction after 24 hrs by MTT assay; assay type: cell-based; conditions: HEp-2, 24 h
Outline: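 Hep2 laryngeal carcinoma cells seeded in triplicate at 1 × 10^5/well in serum-free DMEM. Exposed 24 h at 37 °C, 5% CO2, to six concentrations ([…]); DMSO ≤0.5%. MTT reagent added for 2 h at 37 °C, then detergent for 2 h at room temperature in the dark. OD550 minus OD650 read. EC50 from ≥3 independent experiments.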

[22] = Antiproliferative activity against human Hep2 cells assessed as cell survival fraction at 100 ug/mL after 24 hrs by MTT assay; assay type: cell-based; conditions: HEp-2 cells, read-out: Survival; outline: as §2
[23] = Cytotoxicity against human Hep2 cells assessed as cell survival fraction at 10 ug/mL after 24 hrs by trypan blue exclusion method; assay type: cell-based; conditions: HEp-2 cells, read-out: Survival; outline: as §1
[24] = test system: Staphylococcus aureus; experiment: Antibacterial activity against Staphylococcus aureus after 18 to 22 hrs by […]; assay type: functional
[25] = Antiproliferative activity against human Hep2 cells assessed as cell survival fraction at 0.5 ug/mL after 24 hrs by MTT assay; assay type: cell-based; conditions: HEp-2 cells, read-out: Survival; outline: as §2
[26] = Cytotoxicity against human Hep2 cells assessed as cell survival fraction at 50 ug/mL after 24 hrs by trypan blue exclusion method; assay type: cell-based; conditions: HEp-2 cells, read-out: Survival; outline: as §1
[27] = test system: Pichia kudriavzevii; experiment: Antifungal activity against 3 strains of Candida krusei after 24 hrs by […]; assay type: functional
[28] = test system: Streptococcus pyogenes; experiment: Antibacterial activity against Streptococcus pyogenes after 18 to 22 hrs by […]; assay type: functional

SMILES: CC1CC/C(=N\Nc2nc(-c3ccc(I)cc3)cs2)C1 (stereo not drawn)
- MIC [1]: 32 µg/mL (≈ 80.5 µM)
- viability at 24 h, 0.5 ug/mL [2]: 92%
- MIC [3]: 0.25 µg/mL (≈ 0.629 µM)
- viability at 24 h, 5 ug/mL [4]: 92%
- MIC [5]: 32 µg/mL (≈ 80.5 µM)
- MIC [6]: 2 µg/mL (≈ 5.03 µM)
- MIC [7]: 2 µg/mL (≈ 5.03 µM)
- MIC [8]: 32 µg/mL (≈ 80.5 µM)
- MIC [9]: 32 µg/mL (≈ 80.5 µM)
- viability at 24 h, 0.05 ug/mL [10]: 95%
- viability at 24 h, 5 ug/mL [11]: 83%
- viability at 24 h, 10 ug/mL [12]: 90%
- MIC [13]: 0.5 µg/mL (≈ 1.26 µM)
- EC50 [14]: 51 µg/mL (≈ 128 µM)
- viability at 24 h, 100 ug/mL [15]: 0%
- viability at 24 h, 50 ug/mL [16]: 28%
- MIC [17]: 32 µg/mL (≈ 80.5 µM)
- MIC [18]: > 128 µg/mL
- viability at 24 h, 0.05 ug/mL [19]: 100%
- MIC [20]: 4 µg/mL (≈ 10.1 µM)
- EC50 [21]: 50 µg/mL (≈ 126 µM)
- viability at 24 h, 100 ug/mL [22]: 10%
- viability at 24 h, 10 ug/mL [23]: 88%
- MIC [24]: 32 µg/mL (≈ 80.5 µM)
- viability at 24 h, 0.5 ug/mL [25]: 100%
- viability at 24 h, 50 ug/mL [26]: 69%
- MIC [27]: 2 µg/mL (≈ 5.03 µM)
- MIC [28]: 32 µg/mL (≈ 80.5 µM)
